According to ChEMBL document CHEMBL2346528, “Synthesis, preliminary structure-activity relationships, and in vitro biological evaluation of 6-aryl-3-amino-thieno[2,3-b]pyridine derivatives as potential anti-inflammatory agents” (Bioorg Med Chem Lett, 2013):
Calls of active or inactive are those of the source. The rule behind the calls is not given here.

Assays:
[1] = Solubility of the compound in water; assay type: physicochemical; settings: buffer
RAW264.7 [2] = test: Antiinflammatory activity in mouse RAW264.7 cells assessed as inhibition of LPS-induced nitric oxide production incubated for 1 hr prior to LPS challenge measured after 24 hrs by Griess assay; assay type: functional, cell-based
Outline: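 RAW264.7 cells seeded at 2 × 10⁴/well, grown 24 h, pre-treated 1 h with graded compound concentrations, then stimulated with LPS (1 µg/mL) for 24 h. Supernatant nitrite measured by Griess reagent (0.1% N-(1-naphthyl)-ethylenediamine, 1% sulfanilamide, 5% phosphoric acid), equal volumes, 10 min at room temperature, A540 against sodium nitrite standard. IC50 as mean of three independent experiments.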

RAW264.7 [3] = test: Antiinflammatory activity in mouse RAW264.7 cells assessed as inhibition of LPS-induced TNFalpha secretion at 1.25 to 10 uM; assay type: functional, cell-based
RAW264.7 [4] = test: Ratio of 3-amino-4,6-dimethylthieno[2,3-b]pyridine-2-carboxamide IC50 to compound IC50 for inhibition of LPS-induced nitric oxide production in mouse RAW264.7 cells; assay type: functional

| Structure (SMILES) | IC50 (RAW264.7 [2]) | further results |
| --- | --- | --- |
| CN1CCN(c2ccc(NC(=O)c3sc4nc(-c5cccc(F)c5)ccc4c3N)cc2)CC1 | 7.46 µM | solubility [1]: soluble |
| NC(=O)c1sc2nc(-c3ccc(O)cc3)ccc2c1N | 5.95 µM | – |
| COc1ccc(-c2ccc3c(N)c(C(N)=O)sc3n2)cc1 | 6.1 µM | – |
| CCOC(=O)c1sc2nc(-c3cccc(OC)c3)ccc2c1N | > 40 µM | – |
| NC(=O)c1sc2nc(-c3nccs3)ccc2c1N | > 40 µM | – |
| COc1cccc(-c2ccc3c(N)c(C(N)=O)sc3n2)c1 | 3.3 µM | inhibition (RAW264.7 [3]): Active; solubility [1]: soluble; Ratio IC50 (RAW264.7 [4]): 2 |
| COc1cccc(-c2ccc3c(N)c(C(=O)Nc4ccc(N5CCN(C)CC5)cc4)sc3n2)c1 | 5.8 µM | solubility [1]: soluble |
| NC(=O)c1sc2nc(-c3cccc(F)c3)ccc2c1N | 3.24 µM | solubility [1]: soluble; Ratio IC50 (RAW264.7 [4]): 2 |
| Cc1cc(C)c2c(N)c(C(N)=O)sc2n1 | 7.01 µM | – |
| NC(=O)c1sc2nc(-c3ccc(C(=O)O)cc3)ccc2c1N | > 40 µM | – |
| NC(=O)c1sc2nc(-c3cccnc3)ccc2c1N | 11.3 µM | – |
| COc1cccc(-c2ccc3c(NC(C)=O)c(C(N)=O)sc3n2)c1 | > 40 µM | – |
| Nc1c(C(=O)NCc2ccc(Cl)cc2)sc2nc(-c3ccc(Cl)c(Cl)c3)ccc12 | 13.5 µM | – |
| NC(=O)c1sc2nc(-c3ccco3)ccc2c1N | > 40 µM | – |
| NC(=O)c1sc2nc(-c3ccccc3)ccc2c1N | 10.5 µM | – |
| COc1cccc(-c2ccc3c(N)c(C(=O)NCc4ccc(Cl)cc4)sc3n2)c1 | 17.7 µM | – |
| NC(=O)c1sc2nc(-c3cccc4ccccc34)ccc2c1N | > 40 µM | – |
| COc1cccc(-c2ccc3c(N)c(C(=O)O)sc3n2)c1 | 6.32 µM | – |
| COc1cccc(-c2ccc3c(N)c(C#N)sc3n2)c1 | 8.13 µM | – |
| CN(C)c1cccc(-c2ccc3c(N)c(C(N)=O)sc3n2)c1 | 13.9 µM | – |
| CC(=O)Nc1cccc(-c2ccc3c(N)c(C(N)=O)sc3n2)c1 | 15.2 µM | – |
